The results in this text go back to ChEMBL document CHEMBL2424600, “Synthetic polyamines activating autophagy: effects on cancer cell death” (Eur J Med Chem, 2013).

One may read the IC50 as the concentration needed to halve the response being measured.

Assay [1] relates to HeLa. The assay is described as follows: Induction of autophagy in human HeLa cells assessed as conversion of LC3-1 protein to LC3-2 protein at 8 mM after 24 hrs by Western blot analysis. It is filed as functional, cell-based. In outline: (§1)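 HeLa incubated 24 h with DENSPM (25 µM) or spermidine (8 mM); LC3-I/LC3-II processing by Western blot of 50 µg protein with monoclonal anti-LC3 antibody.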
Background: In western blotting, separated proteins are transferred to a membrane and probed.

The test system of assay [2] is HeLa. Briefly: Induction of apoptosis in human HeLa cells assessed as increase in caspase 3/7 activity at 25 uM after 24 hrs by DEVD-based fluorometric analysis. The format is functional, cell-based. Put shortly:
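HeLa treated 24 h with 25 µM DENSPM (positive control) or the indicated concentrations of compound; DEVDase (caspase 3/7) activity measured. Means ± S.E.M. of three replicates vs control.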

For assay [3], the system named is HeLa. The assay is described as follows: Induction of autophagy in human HeLa cells assessed as conversion of LC3-1 protein to LC3-2 protein at 25 uM after 24 hrs by Western blot analysis. It is filed as functional, cell-based. In outline: as §1
Assay [4] concerns HeLa. The assay is described as follows: Cytotoxicity against human HeLa cells assessed as decrease in cell survival at 25 uM after 24 hrs by trypan blue exclusion assay relative to control. It is filed as functional. Particulars: read-out: Survival. In outline: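 HeLa cells grown in EMEM with 10% FBS, 1% glutamine, 1% nonessential amino acids, 1 mM pyruvate and antibiotics at 37 °C in 5% CO2. Compound added from DMSO stock (DMSO 0.1% of volume; controls got DMSO only) and exposed 24 h. Viability read by trypan blue exclusion in triplicate samples, at least 10 fields counted. Survival given as % viable cells versus control.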

Another assay deals with Thymocyte. Briefly: Cytotoxicity against rat thymocytes assessed as cell survival after 24 hrs by trypan blue exclusion assay. The format is cell-based. Put shortly: (§2)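 Cells exposed 24 h to increasing concentrations (DMSO vehicle, 0.1% of medium; controls got DMSO) at 37 °C, 5% CO2. Viability by trypan blue exclusion, triplicate samples, at least 10 fields counted each; survival as % of viable cells vs control. IC50 read from dose–response curve as concentration giving 50% survival.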

Assay [5] deals with HeLa. Briefly: Cytotoxicity against human HeLa cells assessed as cell survival after 24 hrs by trypan blue exclusion assay. It is filed as functional, cell-based. In outline: as §2
Assay [6] is described as follows: Cytotoxicity against human C-28/I2 cells assessed as cell survival after 24 hrs by trypan blue exclusion assay. It is filed as cell-based. Particulars: C28/I2, 24 h. In outline: as §2

The structures appear in SMILES notation. The source made the active and inactive calls. The calls are words filed in the database; no cut-off is given here.

For `NCCCCNCCCN`, the result with HeLa [1] was Active.

For the compound `CCNCCCNCCCNCCCNCC` [BIS(ETHYL)NORSPERMINE], in the assay with HeLa [2], the result was Active. Moreover, the result with HeLa [3] was inactive. For the same compound, the viability at 25 µM in the assay on HeLa [4] worked out at 50%.

`COc1ccccc1CNCCCCCCNCCCCCCCCNCCCCCCNCc1ccccc1OC` [METHOCTRAMINE]: the IC50 (with Thymocyte; with HeLa [5]; in assay [6]) was greater than 100 µM each time.
